Assay outcomes from PubChem BioAssay.
Shown are actives, neighbours in structure and some others; about 6% of the full set was active somewhere.
PostGolgi ctrl: inhibits growth of the yeast control strain | actives 5% (n = 98,000) | inhibition, % at 10 µM | efflux-deficient yeast background strain, growth absorbance A615, 16 h
Ecoli tolC: blocks growth of E. coli BW25113 tolC mutant; actives 2.2% (n = 65,000); OD615; AID 573; growth inhibition, % at 10 µM (by protocol);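 active = growth inhibition at or above a cutoff equal to the mean over every tested compound plus 3 SD, cut at about 60% in these data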;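 note: growth measured after 20 h incubation at 37 °C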
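Test system: E. coli BW25113 ΔtolC::kan bacteria | Medium: Kanamycin-containing LB broth (50 µg/mL) | Dosing: One dose of 10 µM final | Times: 20 h incubation with compound, 37 °C | Detection: Optical density read at 615 nm | Read-out basis: Percent growth inhibition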
EphB4 ephrin blk: EphB4-ephrin-B2 interaction antagonism; EphB4 LBD / TNYL-RAW-Alexa532 peptide, fluorescence polarization; P54760; AID 720; inhibition, % at 7 µM; actives 0.15% (n = 97,000);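 active = inhibition above the screen-wide mean inhibition plus 3 SD, cut at about 15% in these data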;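 note: 0% = DMSO wells and 100% = excess unlabeled TNYL-RAW peptide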
Target sequence (P54760 whole entry, looked up, the tested form may be a part): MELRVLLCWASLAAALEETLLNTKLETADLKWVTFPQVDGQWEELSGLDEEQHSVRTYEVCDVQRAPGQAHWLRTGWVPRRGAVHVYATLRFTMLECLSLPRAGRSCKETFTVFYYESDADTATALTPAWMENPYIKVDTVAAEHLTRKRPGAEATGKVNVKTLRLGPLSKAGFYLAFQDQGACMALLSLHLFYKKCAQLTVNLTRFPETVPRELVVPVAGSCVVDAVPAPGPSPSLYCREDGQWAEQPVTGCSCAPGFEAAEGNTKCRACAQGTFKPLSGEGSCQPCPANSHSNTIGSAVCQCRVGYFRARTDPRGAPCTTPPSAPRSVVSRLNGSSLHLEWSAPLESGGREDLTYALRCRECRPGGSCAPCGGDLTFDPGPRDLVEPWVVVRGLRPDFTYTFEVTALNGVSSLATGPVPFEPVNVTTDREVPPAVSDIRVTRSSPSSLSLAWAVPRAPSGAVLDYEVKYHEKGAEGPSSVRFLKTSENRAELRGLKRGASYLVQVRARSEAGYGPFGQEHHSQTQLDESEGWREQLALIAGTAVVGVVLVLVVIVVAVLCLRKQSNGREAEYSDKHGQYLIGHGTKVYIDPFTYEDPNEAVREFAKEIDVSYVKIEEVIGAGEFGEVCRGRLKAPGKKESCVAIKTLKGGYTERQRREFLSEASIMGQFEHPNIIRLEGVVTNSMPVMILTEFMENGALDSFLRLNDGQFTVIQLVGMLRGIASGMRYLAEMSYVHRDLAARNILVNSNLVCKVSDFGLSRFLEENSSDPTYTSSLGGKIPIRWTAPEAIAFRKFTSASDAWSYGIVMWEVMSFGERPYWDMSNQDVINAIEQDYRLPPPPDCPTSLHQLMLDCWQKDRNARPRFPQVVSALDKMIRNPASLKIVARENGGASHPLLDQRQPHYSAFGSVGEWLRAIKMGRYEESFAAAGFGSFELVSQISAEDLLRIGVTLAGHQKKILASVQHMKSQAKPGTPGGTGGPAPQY
PostGolgi yeast: growth inhibition of a yeast mutant, post-Golgi transport screen; post-Golgi transport phenotypic cell assay; inhibition, % at 10 µM; actives 0.9% (n = 98,000);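 note: yeast cells grown in 1536-well plates; yeast grown about 18 h at 30C before absorbance read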
Ecoli WT expand: E. coli BW25113 growth inhibition, expanded screen; AID 710; actives 0.15% (n = 98,000); growth inhibition, % at 100 µM; OD600 absorbance;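 active = growth inhibition above about 50% at one test dose, limit read from the data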;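 note: growth measured after 20 h incubation at 37 °C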
* marks the source's active call; other numbers are inactive results; x = not tested or not shown. Cut-off read from the data, not from the text of the source, unless noted: active = inhibition above about 30%; inactive = the rest.

SMILES	PostGolgi ctrl	Ecoli tolC	EphB4 ephrin blk	PostGolgi yeast	Ecoli WT expand
CCn1nc(-c2ccccc2)nc2c(=O)n(C)c(=O)nc1-2	102*	100*	x	106*	24
CCCCCCOc1ccc(CN2CCN(CCO)CC2)cc1	31*	9	2	89*	13
Clc1ccc(COC(Cn2ccnc2)c2ccc(Cl)cc2Cl)cc1 (configuration not stated)	x	100*	x	x	x
CN1CSC(=S)N(C)C1	0	-7	7	21	-1
C=CCn1c(O)c(C(CC)=NCc2cc(OC)cc(OC)c2)c(=O)[nH]c1=O	34*	24	-3	0	5
C=CCn1c(O)c(C(CC)=NCCCO)c(=O)[nH]c1=O	10	-1	-4	5	-4
COc1cc(/C=C2\C(=O)NC(=O)N(c3ccccc3)C2=O)cc(OC)c1O	4	x	-1	0	-9
O=C(CCc1nc(-c2ccccc2F)no1)N1CCC2(CC1)OCCO2	6	-17	-3	2	-3
Cc1ccc(C2C(S(C)(=O)=O)=C(O)C(=O)N2c2ccccc2)cc1 (configuration not stated) (tested in a mixture with another compound)	14	75*	-1	0	4
CC(=NCCCO)c1c(O)n(Cc2ccccc2)c(=O)[nH]c1=O	x	-13	-2	x	x
CCCCOc1ccc(CN2CCN(CCO)CC2)cc1	8	-19	1	5	7
CCOC(=O)c1c(-c2ccc(OC)cc2)oc2ccc(OC(=O)N(C)C)cc12	20	68*	3	-4	-12
CCC(=Nc1ccc(OC)cc1OC)c1c(O)n(C2CCCCC2)c(=O)[nH]c1=O	48*	77*	-3	71*	0
CCCCCCN=C(C)c1c(O)n(Cc2ccccc2)c(=O)[nH]c1=O	35*	x	1	0	-9
CN1C2CCC1CC(OC(=O)c1cc(Cl)cc(Cl)c1)C2 (configuration not stated)	-5	x	3	21	5
O=C1C2CCCN2C(c2cccnc2)N1c1nccs1 (configuration not stated)	-8	-16	-4	-7	3
COc1cc(OC)cc(-n2nc(C(=O)N3CCC4(CC3)OCCO4)c3ccccc3c2=O)c1	0	-5	x	4	0
CCC(=NCc1ccco1)c1c(O)n(C2CCCCC2)c(=O)[nH]c1=O	45*	15	4	15	-6
CCCCn1c(O)c(C(C)=Nc2ccc(OCC)cc2)c(=O)[nH]c1=O	26	25	4	52*	0
CN1CCN(c2c[nH]c(=O)[nH]c2=O)CC1	-3	-28	-3	2	-2
Fc1cccc(CCNCc2ccccn2)c1	-2	x	1	-4	1
CCCCn1c(O)c(C(CC)=NCc2ccc3c(c2)OCO3)c(=O)[nH]c1=O	55*	14	1	5	5
O=C(c1sc2ccccc2c1Cl)N1CCC2(CC1)OCCO2	46*	16	-1	4	5
Cc1cc(OC(=O)c2ccco2)c2c3c(c(=O)oc2c1)CCCC3	18	x	15*	18	7
Nc1ccc2c(c1)oc1ccccc12	17	x	0	5	17
SMILES	PostGolgi ctrl	Ecoli tolC	EphB4 ephrin blk	PostGolgi yeast	Ecoli WT expand
Cc1nc2c(=O)n(C)c(=O)nc-2n(C)n1	x	x	0	x	x
O=c1cccc2n1CC1CC2CN(S(=O)(=O)c2ccccc2)C1 (configuration not stated)	3	x	-1	43*	4
O[C@H]1C2CCC1C(N1CCCCC1)CC2 (some centres not stated)	-4	-29	4	7	2
Cc1nn(-c2ccccc2)c(Cl)c1C1C(C#N)=C(N)Oc2c1c(=O)oc1ccccc21 (configuration not stated)	31*	68*	2	6	-19
CCOc1ccc(-n2c(CC)nc3ccccc3c2=O)cc1	31*	-4	x	7	3
O=P(O)(O)C12CC3CC(CC(C3)C1)C2	-1	-9	4	2	-2
C1=C(CCNCc2ccccc2)CCCC1	8	x	1	-6	94*
C=CCn1c(O)c(C(CC)=NCCC2=CCCCC2)c(=O)[nH]c1=O	38*	x	-1	4	4
CC(=O)OC1C2CCCC1C(N1CCCC1)CC2 (configuration not stated)	5	-15	-6	-3	5
Cc1ccc(N2C(=O)NC(=O)/C(=C/c3ccc(OC(=O)c4cccs4)cc3)C2=O)cc1	32*	x	-2	1	2
CCCCn1c(O)c(C(CC)=Nc2ccc(C(=O)O)cc2)c(=O)[nH]c1=O	13	0	7	2	1
